Her2 expr inh: lowers expression of human Her2 kinase; SKBR-3 HER2 protein level, AlphaScreen, 18-24 h; active compounds read low; 65,000 tested, 0.69% active; HER2 level % of control, % at 10 µM; P04626;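 active = HER2 level under 5% of the carrier-only control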;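 note: lower value means stronger loss of Her2 protein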
AP ELISA ortho: alternative pathway complement inhibition, orthogonal assay; Human serum alternative complement pathway, LPS-coated ELISA, C3 deposition; tested in compound mixtures; inhibition, % at 5 µM; 62,000 tested, 0.08% active;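 active = inhibition above 30% in each of the two pooled mixtures holding the compound, so the lower value exceeds 30%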
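Test system: human serum alternative complement pathway, C3 deposition on LPS-coated wells; also added: Plate-bound LPS; doses: 5 µM per compound in ten-compound mixtures; schedule: 1 h at 37 °C; detection: Anti-C3 ELISA, OD 450 nm; evaluation: percent inhibition of C3 deposition onto LPS; repeats: two pool placements per compound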
JNK3 blocker: inhibitors of human JNK3 kinase. P53779. purified JNK3 kinase activity, HTS. inhibition, % at 8 µM. 60,000 tested, 0.61% active. AID 746; in the data active = inhibition above about 17%
Target sequence (P53779 whole entry, looked up): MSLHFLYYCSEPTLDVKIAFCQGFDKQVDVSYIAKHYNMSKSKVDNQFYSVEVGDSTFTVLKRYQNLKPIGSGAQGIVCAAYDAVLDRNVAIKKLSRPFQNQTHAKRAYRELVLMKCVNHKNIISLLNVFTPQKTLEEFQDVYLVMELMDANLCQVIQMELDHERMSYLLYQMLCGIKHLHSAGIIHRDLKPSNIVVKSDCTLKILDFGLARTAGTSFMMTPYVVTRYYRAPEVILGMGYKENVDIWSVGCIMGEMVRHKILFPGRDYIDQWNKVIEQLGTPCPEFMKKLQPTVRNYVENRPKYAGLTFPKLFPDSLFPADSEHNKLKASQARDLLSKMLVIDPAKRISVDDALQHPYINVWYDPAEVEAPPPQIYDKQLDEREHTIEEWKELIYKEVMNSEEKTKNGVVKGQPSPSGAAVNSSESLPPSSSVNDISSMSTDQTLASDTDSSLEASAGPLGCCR
Hsp90 block: displaces geldanamycin probe from tumor Hsp90. P07900. NCI-N417 lysate Hsp90, Cy3B-geldanamycin FP displacement. 64,000 tested, 0.35% active. AID 429. inhibition, % at 30 µM;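 active = inhibition above 50%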
Jurkat viability: cytotoxicity toward Jurkat cells | inhibition, % at 4 µM | 56,000 tested, 1.2% active | AID 463 | Jurkat E6.1 viability, ATP luminescence, 48 h;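 active = inhibition above the mean inhibition of all tested compounds plus 3 SD, cut at about 28% in these data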
HEK293 NFkB inh: lowers PMA/ionomycin-induced NF-kB signal in HEK293 cells; HEK-293 NF-kB luciferase reporter, luminescence; inhibition, % at 3 µM; 62,000 tested, 0.21% active;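 active = inhibition above the mean of all tested compounds plus 3 SD, cut at about 40% in these data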
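Material: HEK-293 cells with stable firefly luciferase reporter driven by four HIV NF-kB elements / Also added: PMA plus ionomycin mix as NF-kB-activating stimulus / Compound dosing: 3 µM once, 0.30% DMSO / Times: 1 h pretreatment, 16 h stimulation, 37 °C / Signal: luminescence / Evaluation: per-plate % inhibition versus controls / Benchmarks: DMSO and 10 µM reference inhibitor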
Numbers stand for hits; – = inactive; · = not tested or not shown. Hits are enriched below; roughly 2.5% of the tested compounds scored in any of these assays.

SMILES	Her2 expr inh	AP ELISA ortho	JNK3 blocker	Hsp90 block	Jurkat viability	HEK293 NFkB inh
CC(C)Oc1ccccc1C1CC(=O)Nc2cc3c(cc21)OCO3 (stereo unspecified)	–	–	–	–	97	–
O=C(Nc1ccc2c(c1)OCO2)OCc1ccccc1	–	–	–	–	–	–
N#C/C(=C\c1ccc(O)c(O)c1)C(=O)c1ccc(O)c(O)c1	·	·	·	87.1	·	·
O=S(=O)(NCc1ccncc1)c1ccc(Br)s1	–	–	–	–	94	42
CCN(CC)c1ccc2c(c1)oc(=O)c1c(Cl)cc(=O)oc12	-17.1	–	–	–	–	–
CC1CCN(C(=O)Cn2cc3c(n2)CCCC3)CC1	–	–	–	–	–	–
Cc1nn(-c2ccc(C(=O)Nc3nnc(C4CC4)s3)cc2)c(C)c1Cl	–	–	–	–	–	–
O=C(CN1CCOCC1)N1CCc2ccccc2C(c2ccccc2)C1 (stereo unspecified)	–	–	–	–	–	–
Cc1cc(NC(=O)CNC(=O)C2CCCCC2)no1	-20	–	–	–	–	–
Cc1nc(NCc2ccco2)c(C#N)c2c1COC(C)(C)C2	–	–	30.9	–	–	–
Cc1ccc(NCN2C(=O)C3C4C=CC(C4)C3C2=O)cc1 (stereo unspecified)	–	–	–	–	–	–
COC(=O)c1ccccc1NC(=O)COC(=O)CSCC(=O)N1CCOCC1	–	–	19.2	–	–	–
C=C(C)CSc1nc2c(c(=O)[nH]c(=O)n2C)n1CCC(C)C	–	–	–	–	–	–
CCN(CC)CCC(=O)Nc1cc(OC)cc2cccnc12	·	·	·	–	·	·
COc1ccc(C(=O)n2nc(-c3ccco3)nc2SC)cc1OC	–	101.6	–	–	–	–
Oc1c(CN2CCOCC2)cc(COCc2ccccc2)c2cccnc12	–	–	–	–	54	–
COC(=O)CSc1nc(C)c(Oc2ccccc2)c(=O)[nH]1	–	·	–	–	·	·
CC(OC(=O)c1cccs1)C(=O)NCc1cccs1 (stereo unspecified)	–	–	–	92.3	–	–
FC(F)(F)c1ccc(N2CCOCC2)c(Nc2nc3ccccc3n3cnnc23)c1	-16.3	–	–	–	–	–
O=C(CSC1=NCCS1)Nc1ccnc2ccccc12	–	–	–	–	29	–
C=Cc1c(C)c2cc3[nH]c(cc4nc(cc5nc(cc1[nH]2)C(C)=C5CCC(=O)O)C(CCC(=O)O)=C4C)c(C)c3C=C	·	·	·	139.3	·	·
CN(CC(=O)Nc1ccc2c(c1)OCCO2)S(=O)(=O)c1cccc2cccnc12	–	–	–	–	–	–
O=c1c2cc3ccccc3n2cnn1Cc1ccccc1F	–	–	–	–	49.8	–
CC(=O)C1=C(O)CCC1=N	–	39.1	–	–	–	–
Cc1nc2sc(C(c3ccc(F)cc3)N3CCN(C(=O)c4ccco4)CC3)c(O)n2n1 (stereo unspecified)	–	–	–	–	–	–
SMILES	Her2 expr inh	AP ELISA ortho	JNK3 blocker	Hsp90 block	Jurkat viability	HEK293 NFkB inh
OC[C@H]1O[C@@H](n2cnc3cncnc32)[C@H](O)[C@@H]1O	·	·	·	–	·	·
CC1CCCN(c2ncnc3c2cnn3-c2ccc(Cl)cc2)C1 (stereo unspecified)	–	–	–	–	–	71.0
Cc1cc(C)nc(SCC(=O)Nc2ccc(N3CCOCC3)c(Cl)c2)n1	–	–	–	–	58.1	–
Nc1nc2c(s1)CCc1c-2cnn1-c1ccccc1	–	–	–	93.0	–	–
CCc1ccc(-c2nc(CN3CCC(C(=O)N4CCN(c5ccccc5)CC4)CC3)c(C)o2)cc1	-15.4	–	–	–	–	–
Cc1ccccc1-c1nc(CN2CCC(C(=O)NCCC3=CCCCC3)CC2)c(C)o1	-16.4	–	–	–	–	–
Cc1ccc(-c2nnn(CC(=O)N(CC(=O)NC3CCCC3)c3cnc4ccccc4c3)n2)o1	–	–	–	–	–	–
Cc1nn(Cc2ccccc2)c2sc(C(=O)N3CCN(Cc4ccc5c(c4)OCO5)CC3)cc12	–	–	–	–	–	–
CCOc1ccccc1C1CC(=O)Nc2cc(OC)c(OC)c(OC)c21 (stereo unspecified)	–	–	·	–	·	–
CCN(CCNC(=O)C1CCN(Cc2nc(-c3ccc(Cl)cc3)oc2C)CC1)c1ccccc1	-16.7	–	–	–	–	–
Cc1ccc(NC(=O)CCn2cnc3ccccc3c2=O)cc1Cl	–	–	–	–	–	–
Cc1cccc(Cn2c(NCC(C)O)nc3c2c(=O)n(C)c(=O)n3C)c1 (stereo unspecified)	–	–	–	–	39.0	–
C=C(C)COc1ccc(-c2nc(N)ncc2Oc2ccccc2OCC)c(O)c1	–	–	–	–	–	–
NC(=S)c1ccc[n+]([C@@H]2O[C@@H](COP(=O)([O-])OP(=O)(O)OC[C@H]3O[C@@H](n4cnc5c(N)ncnc54)C(OP(=O)(O)O)[C@H]3O)C(O)C2O)c1 (stereo partly specified)	·	·	·	–	·	·
COC(=O)C1=C(C)NC(=O)CC1c1cc2c(cc1Br)OCO2 (stereo unspecified)	–	–	–	–	–	–
COc1ccc(C2CC(c3ccc(Br)cc3)Nc3nc(N)nn32)cc1 (stereo unspecified)	–	–	–	–	–	–
Cc1ccc(C)c(S(=O)(=O)Nc2ccc3scnc3c2)c1	–	–	–	–	92	–
COc1ccc2c(C)c(C(=O)NCC(C)O)oc2c1OC (stereo unspecified)	–	–	·	·	·	·
CCC(=O)N1c2ccc(S(=O)(=O)CCC(=O)NC3CCCC3)cc2CC1C (stereo unspecified)	–	–	–	–	–	–
CCNC(=O)[C@H]1O[C@@H](n2cnc3c(N)nc(NCCc4ccc(CCC(=O)O)cc4)nc32)C(O)[C@H]1O (stereo partly specified)	·	·	·	–	·	·
CC(=O)Nc1ccc(SCC(=O)c2cc(C)n(Cc3cccs3)c2C)cc1	–	–	–	–	–	–
COc1cc(C(=O)OCC(=O)c2cc(C)n(C)c2C)cc(OC)c1OC	–	–	–	–	42	–
O=C(Nc1ccc(S(=O)(=O)N2CCCc3ccccc32)cc1)C1CCCO1 (stereo unspecified)	–	–	–	–	–	–
CCOC(=O)C1CCN(C(c2cccnc2)c2c(NC(=O)c3ccco3)sc(C)c2C)CC1 (stereo unspecified)	–	–	–	–	34	–
CNC(=O)OCc1cnc2ccc(OC)cc2c1COC(=O)NC	·	·	·	–	·	·
CSc1nnc2c3ccccc3n(CCc3ccccc3)c2n1	–	–	–	–	37	58
CNC(=O)[C@H]1O[C@@H](n2cnc3c(NCc4ccc(N)cc4)ncnc32)C(O)[C@H]1O (stereo partly specified)	·	·	·	–	·	·
C=CCN1CCc2c(cc(O)c(O)c2Br)[C@@H](c2ccccc2)C1	·	·	·	81	·	·
CN1CCN(Cc2c(O)ccc3occ(C(=O)c4ccccc4)c23)CC1	–	–	–	–	–	–
COC(=O)c1[nH]c2ccc(Br)cc2c1NC(=O)C(C)N1CCN(C2CCCCC2)CC1 (stereo unspecified)	-4.8	–	–	–	–	–
